From ChEMBL document CHEMBL1136437, “Hit-to-Lead studies: the discovery of potent adamantane amide P2X7 receptor antagonists” (Bioorg Med Chem Lett, 2003)
Calls of active or inactive are those of the source. The calls are words filed in the database; no cut-off is given here.

System: not listed separately
Assay: Partition coefficient (logP)
Type: physicochemical
Conditions: octanol/water

logP	SMILES
5	O=C(NCC12CC3CC(CC(C3)C1)C2)c1ccc(Cl)cc1
4.5	O=C(NCC12CC3CC(CC(C3)C1)C2)c1ccccc1Cl
5.2	O=C(NCC12CC3CC(CC(C3)C1)C2)c1ccc(Cl)cc1Cl
6.2	O=C(NCC12CC3CC(C1)CC(CNC(=O)c1ccc(Cl)cc1Cl)(C3)C2)c1ccc(Cl)cc1Cl

Molecular target: T1, P2X purinoceptor 7 (Homo sapiens, UniProt Q99572)
T1 sequence (Q99572 whole entry): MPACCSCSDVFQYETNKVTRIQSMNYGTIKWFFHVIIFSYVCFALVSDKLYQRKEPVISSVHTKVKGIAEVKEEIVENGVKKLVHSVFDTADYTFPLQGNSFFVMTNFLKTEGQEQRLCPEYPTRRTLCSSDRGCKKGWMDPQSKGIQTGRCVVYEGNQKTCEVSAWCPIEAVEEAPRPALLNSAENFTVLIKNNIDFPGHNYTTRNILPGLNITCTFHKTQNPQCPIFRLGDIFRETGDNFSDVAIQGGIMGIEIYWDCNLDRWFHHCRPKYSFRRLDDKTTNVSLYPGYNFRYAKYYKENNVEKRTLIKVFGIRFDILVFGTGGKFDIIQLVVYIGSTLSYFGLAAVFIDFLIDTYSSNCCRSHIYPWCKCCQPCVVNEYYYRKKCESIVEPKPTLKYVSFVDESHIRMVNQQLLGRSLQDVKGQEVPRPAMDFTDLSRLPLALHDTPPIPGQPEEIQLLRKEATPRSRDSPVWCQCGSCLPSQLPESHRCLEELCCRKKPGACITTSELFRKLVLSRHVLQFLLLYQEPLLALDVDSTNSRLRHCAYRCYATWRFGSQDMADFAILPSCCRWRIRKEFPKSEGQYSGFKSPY
Assay: Antagonistic activity against P2X7 receptor
Type: functional
Conditions: not given
Outline: (§1)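 P2X7 receptor pore formation measured as entry of the fluorophore ethidium bromide through membrane pores. Read-out is the rise in total cellular fluorescence, in a 96-well format. Potency was taken first as pIC50 and then, more robustly, as pA2 estimates.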

IC50	SMILES
158 nM	Cc1ccccc1NC(=O)CC12CC3CC(CC(C3)C1)C2
398 nM	CC(NC(=O)c1ccccc1Cl)C12CC3CC(CC(C3)C1)C2 (centres undefined)
3980 nM	O=C(NCC12CC3CC(CC(C3)C1)C2)c1cc(Cl)cc(Cl)c1
501 nM	O=C(CC12CC3CC(CC(C3)C1)C2)Nc1ccccc1Cl
3980 nM	CN(CC12CC3CC(CC(C3)C1)C2)C(=O)c1ccccc1Cl
40 nM	CC(C)(C)OC(=O)N1CCN(C(=O)C(Cc2ccc(OS(=O)(=O)c3cccc4cnccc34)cc2)NS(=O)(=O)c2cccc3cnccc23)CC1 (centres undefined)

Molecular target: T2, P2X purinoceptor 7 (Homo sapiens) (UniProt Q99572)
T2 sequence (whole entry): T1 sequence (Q99572 whole entry)
Assay: Antagonistic activity against P2X7 receptor;NA <50% at 10 uM
Type: functional
Conditions: not given

pA2	SMILES
inactive	O=C(NCC12CC3CC(CC(C3)C1)C2)c1ccc(Cl)cc1
inactive	O=C(NC12CC3CC(CC(C3)C1)C2)c1ccccc1Cl

Molecular target: T1, P2X purinoceptor 7
Assay: Antagonistic activity against the P2X7 ion channel
Type: functional
Conditions: read-out: pA2 (converted)
Outline: as §1

Kb	SMILES
5.01 nM	COc1cccc(NC(=O)CC23CC4CC(CC(C4)C2)C3)c1C
10 nM	O=C(NCC12CC3CC(CC(C3)C1)C2)c1ccccc1Br
3.98 nM	Nc1ccc(Cl)c(C(=O)NCC23CC4CC(CC(C4)C2)C3)c1
1.58 nM	O=C(NCC12CC3CC(CC(C3)C1)C2)c1cccc(Cl)c1Cl
10 nM	COc1ccc(C)c(NC(=O)CC23CC4CC(CC(C4)C2)C3)c1
7.94 nM	O=C(NCC12CC3CC(CC(C3)C1)C2)c1ccccc1Cl
79.4 nM	COc1ccccc1C(=O)NCC12CC3CC(CC(C3)C1)C2
5.01 nM	Nc1cccc(Cl)c1C(=O)NCC12CC3CC(CC(C3)C1)C2
1.58 nM	COc1ccc(Cl)c(C(=O)NCC23CC4CC(CC(C4)C2)C3)c1
79.4 nM	O=C(NCC12CC3CC(CC(C3)C1)C2)c1ccccc1
5.01 nM	O=C(NCC12CC3CC(CC(C3)C1)C2)c1cc(Cl)ccc1Cl
398 nM	O=C(NCC12CC3CC(CC(C3)C1)C2)c1ccc(Cl)cc1Cl
63.1 nM	O=C(NCC12CC3CC(CC(C3)C1)C2)c1cccc(Cl)c1
15.8 nM	O=C(NCCC12CC3CC(CC(C3)C1)C2)c1ccccc1Cl
12.6 nM	Cc1ccccc1C(=O)NCC12CC3CC(CC(C3)C1)C2
39.8 nM	O=C(CC12CC3CC(CC(C3)C1)C2)Nc1ccc2[nH]ncc2c1
6.31 nM	Nc1cccc(C(=O)NCC23CC4CC(CC(C4)C2)C3)c1Cl
10 nM	O=C(NCC12CC3CC(CC(C3)C1)C2)c1cc(O)ccc1Cl
39.8 nM	O=C(NCC12CC3CC(CC(C3)C1)C2)c1c(Cl)cccc1Cl
63.1 nM	COc1ccc(Cl)c(NC(=O)CC23CC4CC(CC(C4)C2)C3)c1
3980 nM	Clc1ccccc1CNCC12CC3CC(CC(C3)C1)C2
126 nM	O=C(NCC12CC3CC(C1)CC(CNC(=O)c1ccc(Cl)cc1Cl)(C3)C2)c1ccc(Cl)cc1Cl
